According to PubChem BioAssay:
The list shows a part of the results. Values without a mark were called inactive. Active and inactive are the calls of the source.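 Rule for the calls, unless noted: active = mean activation over triplicate wells above the hit cutoff derived from the earlier primary screen (cut at about 11% in these data); inactive = the rest.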

Assays:
[1] = molecular target: Oxysterols receptor LXR-beta (Homo sapiens) (UniProt P55055); assay: LXR agonists, Gal4 luciferase reporter, confirmation, counter-screen for hcDAF-12 agonist project, cell-based, luminescence, HEK293, H. contortus campaign (AID 743027;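 active = mean percent activation of the reporter above a cutoff set as the average over tested compounds plus their standard deviation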); details: HEK293 Gal4-LXR tk-luc reporter, 24 h, at 6.8 µM, hits give high values, normalized: DMSO 0%, positive control 100%
Method in brief: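 material = Gal4-LXR and tk-luc reporter transfected HEK293 cells | benchmarks = DMSO low control, positive-control high control | compound dosing = one nominal 6.8 µM dose, 0.68% DMSO | repeats = three replicates per compound | times = 24 h compound exposure at 37 °C, 5% CO2 | detection = One-Glo luciferase luminescence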

[2] = test system: Nuclear hormone receptor DAF-12 (Haemonchus contortus); assay: H. contortus DAF-12 receptor agonists, confirmation, cell-based, luminescence, HEK293, lit1-tk-luc, triplicate (AID 743032;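 active = mean activation across triplicate tests above the threshold derived from the earlier primary screen, cut at about 5.5% in these data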;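 note: 0% = DMSO only wells and 100% = 3 µM Δ7-dafachronic acid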); details: HEK293 hcDAF-12 lit1-tk-luc reporter, at 6.8 µM, hits give high values, % of Δ7-dafachronic acid response
[3] = test system: DAF-12 nuclear receptor (Heterodera glycines), GAL4-LBD fusion; assay: H. glycines DAF-12 receptor agonists, confirmation, cell-based, luminescence, HEK293, GAL4-LBD fusion (AID 743050); details: HEK293 GAL4-hgDAF12 luciferase reporter, agonist mode; at 6.8 µM; hits give high values; percent of butyrate response;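 note: 0% = DMSO low control and 100% = 2 mM sodium butyrate high control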
[4] = molecular target: Oxysterols receptor LXR-beta (Homo sapiens) (UniProt P55055); assay: LXR agonists, Gal4 luciferase reporter, confirmation, counter-screen for hgDAF-12 agonist project, cell-based, luminescence, HEK293, H. glycines campaign (AID 743051;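 active = mean activation of the triplicate above a set limit carried over from the primary screen, none filed active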); details: 24 h, at 6.8 µM, hits give high values
Method in brief: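 System: Gal4-LXR luciferase reporter HEK293 cells / Compound: single nominal test compound dose of 6.8 µM / Times: 24 h exposure, 37 °C / Technique: One-Glo luminescence after 15 min / Read-out basis: % activation versus DMSO and positive controls / Benchmarks: DMSO low control, 0.68% final / Replication: n 3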

Sequence of Oxysterols receptor LXR-beta (Homo sapiens) (P55055 whole entry, looked up, the tested form may be a part): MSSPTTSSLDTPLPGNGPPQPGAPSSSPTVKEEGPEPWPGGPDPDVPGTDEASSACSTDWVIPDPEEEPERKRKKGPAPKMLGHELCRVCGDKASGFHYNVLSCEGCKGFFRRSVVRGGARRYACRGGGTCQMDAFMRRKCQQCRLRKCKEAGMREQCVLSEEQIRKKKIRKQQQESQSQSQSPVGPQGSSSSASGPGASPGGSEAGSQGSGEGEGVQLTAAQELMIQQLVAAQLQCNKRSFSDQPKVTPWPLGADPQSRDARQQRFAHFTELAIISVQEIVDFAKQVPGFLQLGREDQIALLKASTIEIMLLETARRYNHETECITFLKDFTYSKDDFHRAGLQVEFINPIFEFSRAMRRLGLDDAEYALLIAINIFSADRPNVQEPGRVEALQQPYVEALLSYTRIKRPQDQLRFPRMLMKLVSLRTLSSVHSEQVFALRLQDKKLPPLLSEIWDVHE

| SMILES | activation [1] | activation [2] | activation [3] | activation [4] |
| --- | --- | --- | --- | --- |
| Nc1ccc(C(=O)Nc2ccccc2N)cc1 | 1.14% | 9.52% (active) | 85.4% (active) | 0.48% |
| Cc1cc(OCc2cc(C(=O)NCc3cc(C(C)C)no3)no2)cc(C)c1Cl | 0.91% | 7.69% (active) | 20.9% (active) | 0.62% |
| c1ccc(Cc2c(-c3ccco3)nc3c4ccccc4ccn23)cc1 | 1.44% | 15.8% (active) | 16.6% (active) | 0.76% |
| COc1ccc(Nc2ccc3ccccc3c2)cc1 |  |  | 13% (active) | 0.53% |
| Cc1ccc(NC(=O)c2cc3ccccc3o2)cc1 | 1.5% | 7.27% (active) | 22% (active) | 0.74% |
| CN1CCN(c2ccc(NC(=O)c3ccc4c(c3)OCCO4)cc2Cl)CC1 | 1.56% | 6.28% (active) | 9.5% | 0.88% |
| O=C(Nc1ccn(Cc2ccccc2)n1)c1cccc(F)c1 | 1.66% | 7.02% (active) | 15.6% (active) | 0.7% |
| CC(=O)Nc1cccc(C(=O)OCC(=O)c2ccc3c(c2)OCO3)c1 | 1.92% | 8.03% (active) | 16.6% (active) | 1.1% |
| Brc1ccc2nc(N3CCCC3)sc2c1 | 0.77% | 5.13% | 12.5% (active) | 0.64% |
| O=C(Nc1ncccc1O)c1ccc(C(=O)c2ccccc2)cc1 | 1.21% | 8.51% (active) | 84.2% (active) | 0.71% |
